Laboratory results published in PubChem BioAssay.
Inconclusive results are not listed.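 Rule for the calls, unless noted: active = viability at or below 27.92% in each of two runs, the all-compound median minus 4 SD; inconclusive = no clear call, values can overlap the other calls; inactive = the rest.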

Key:
[1] = OD615 S. cerevisiae growth inhibition, permissive medium, pilot counter-assay, permissive growth control for S. cerevisiae lifespan shortening project (AID 705;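 active = growth inhibition above 25% in both replicates, a cutoff set 3 SD above the mean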); details: OD615, 24 h, at 10 µM, stronger effect = higher value
How it was run: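 assay system = Saccharomyces cerevisiae strain carrying genetically modified DeaD replicative-lifespan system | technique = absorbance (optical density) at 615 nm | buffer or medium = permissive raffinose/galactose medium | timing = cells pre-grown 4 h, then 24 h compound exposure, 30 °C humidified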

[2] = Restrictive medium S. cerevisiae growth inhibition, OD615, pilot screen of yeast lifespan reduction project, restrictive growth control (AID 706;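 active = growth inhibition above a set limit, 3 SD over mean compound inhibition, in both replicates, cut at about 43% in these data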;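 note: modified DeaD lifespan yeast strain shifted to restrictive glucose medium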); details: OD615, 48 h, at 10 µM, stronger effect = higher value
How it was run: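 System: modified S. cerevisiae. Buffer or medium: CSMM-D glucose medium. Incubation: 4 h pre-growth plus 48 h compound exposure, 30 °C. Detection: absorbance (optical density) measured at 615 nm.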

[3] = viability gain of MRP-1-high H69AR cells under doxorubicin, pilot screen, MRP-1 activator project, CellTiter-Glo, duplicate (AID 807;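 active = viability increase at or above a cutoff of the median across tested compounds plus 3 SD, cut at about 8.5% in these data, passing the limit was not always enough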;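 note: compound pretreatment 18-22 h then 72 h combined with doxorubicin; 0% = doxorubicin alone and 100% = vehicle without doxorubicin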); details: H69AR viability with doxorubicin, CellTiter-Glo luminescence; at 10 µM; stronger effect = higher value
[4] = growth suppression of beta-catenin knockout HCT116, pilot screen, human colon tumor cells (AID 823;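 active = cell viability at or below a set limit in both duplicate runs, the limit being the all-compound median minus 4 SD, cut at about 23% in these data, passing the limit was not always enough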;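 note: 0% = wells killed by 20 µM Hyamine and 100% = untreated DMSO cell wells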); details: CellTiter-Glo, 60 h, at 10 µM, stronger effect = lower value
[5] = growth suppression of PTEN-deleted HCT116, pilot screen, cell-based, HCT116 clonal line, CellTiter-Glo (AID 824); details: 60 h, at 10 µM, stronger effect = lower value;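 note: 0% = 20 µM Hyamine control and 100% = vehicle cell control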
[6] = inhibitors of the yeast RAM network, pilot screen, dse1pr::URA3 reporter, 5-FOA selection (AID 869;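 active = inhibition over a set limit, the all-compound mean plus 3 SD, in both replicate runs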;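 note: 0% = DMSO wells with no growth and 100% = 10 µM 1-NA-PP1 with full growth; RAM network block rescues cells from 5-FOA so hits raise OD615 growth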); details: S. cerevisiae dse1pr::URA3 5-FOA growth, OD615, 2 d; at 10 µM; stronger effect = higher value; strain carries analog-sensitive mutant Cbk1 kinase
[7] = RAM signaling pathway blockade in yeast – S. cerevisiae, Pdr1DBD-CYC8 efflux-inhibited sensitized strain, primary screen (AID 1298;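 active = RAM network inhibition above 8.4% in each of two replicates, 3 SD over the compound average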;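 note: 0% = DMSO untreated cells without growth and 100% = 10 µM 1-NA-PP1 full growth; higher means more yeast growth rescued from 5-FOA killing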); details: S. cerevisiae cbk1-as DSE1-URA3 strain, 5-FOA growth OD615, 2 d; at 50 µM; stronger effect = higher value

Cc1cccc(-n2ncc3c(NCCc4ccc(S(N)(=O)=O)cc4)ncnc32)c1
inactive: growth inhibition [1] 2.13% | growth inhibition [2] 1.53% | viability increase [3] -2.67% | viability [4] 88.8% | viability [5] 82% | inhibition [6] 1.27% | RAM network inhibition [7] 4.84%

Cc1cc(C)n2nc(S(=O)(=O)N(CC(C)C)CC(C)C)nc2n1
inactive: growth inhibition [1] 3.3% | growth inhibition [2] 3.41% | viability increase [3] -1.13% | viability [4] 104% | viability [5] 94.2% | inhibition [6] 1.08% | RAM network inhibition [7] 0.22%

COc1ccc(S(=O)(=O)N2CCCN(S(=O)(=O)c3ccc(OC)cc3C)CC2)c(C)c1
inactive: growth inhibition [1] -12.6% | growth inhibition [2] -4.12% | viability increase [3] -6.52% | viability [4] 87.2% | viability [5] 84.7% | inhibition [6] -0.105% | RAM network inhibition [7] 3.22%

COc1cc2c(cc1OC)CN(Cc1cccs1)CC2
inactive: growth inhibition [1] -20.3% | growth inhibition [2] -28.9% | viability increase [3] -1.14% | viability [4] 86.4% | viability [5] 90% | inhibition [6] 2.71% | RAM network inhibition [7] 2.76%

O=C1CC(NCc2ccc3c(c2)OCO3)C(=O)N1CCc1ccccc1 (configuration not stated)
inactive: growth inhibition [1] -16% | growth inhibition [2] -11.1% | viability increase [3] -2.06% | viability [4] 102% | viability [5] 104% | inhibition [6] 1.88% | RAM network inhibition [7] 0.51%

CN1C(=O)CS(=O)c2ccc(C(=O)NCCC3=CCCCC3)cc21 (configuration not stated)
inactive: growth inhibition [1] 0.135% | growth inhibition [2] 0.3% | viability increase [3] -2.35% | viability [4] 81.3% | viability [5] 85% | inhibition [6] 0.265% | RAM network inhibition [7] 2.98%

Cc1ccc(S(=O)(=O)NCc2nc3ccccc3[nH]2)cc1
inactive: growth inhibition [1] -4.75% | growth inhibition [2] 4.05% | viability increase [3] 1.61% | viability [4] 98.7% | viability [5] 97.8% | inhibition [6] 2.42% | RAM network inhibition [7] 1.58%

COCCN1C(=O)c2oc3ccccc3c(=O)c2C1c1ccc(OC)c(OC)c1 (configuration not stated)
inactive: growth inhibition [1] -24% | growth inhibition [2] -16.9% | viability increase [3] -1.75% | viability [4] 107% | viability [5] 95.1% | inhibition [6] 0.865% | RAM network inhibition [7] 4.46%

O=C(CSc1nc2c(c(=O)n1-c1ccc(F)cc1)SCC2)NCc1ccco1
inactive: growth inhibition [1] 8.53% | growth inhibition [2] 14.1% | viability increase [3] -2.1% | viability [4] 102% | viability [5] 103% | inhibition [6] 1.21% | RAM network inhibition [7] 7.3%

CCOc1ccc(N=CC2=C(O)CC(C)(C)CC2=O)cc1
inactive: growth inhibition [1] -18.6% | growth inhibition [2] -0.24% | viability increase [3] -0.38% | viability [4] 92% | viability [5] 103% | inhibition [6] 1.86% | RAM network inhibition [7] 1.77%

CN(CP(=O)(O)C(O)c1ccccc1)S(C)(=O)=O (configuration not stated)
inactive: growth inhibition [1] -4.82% | growth inhibition [2] -6.66% | viability increase [3] 0.16% | viability [4] 94.2% | viability [5] 93.4% | inhibition [6] 1.1% | RAM network inhibition [7] 1.86%

CC(C)C(NC(=O)CN1C(=O)c2ccccc2S1(=O)=O)C(C)C
inactive: growth inhibition [1] -10% | growth inhibition [2] -13% | viability increase [3] -2.05% | viability [4] 98.8% | viability [5] 94.3% | inhibition [6] 1.4% | RAM network inhibition [7] -1.56%

Cc1cc(C)nc(SCc2ccccc2C#N)n1
inactive: growth inhibition [1] -9.81% | growth inhibition [2] -6.26% | viability increase [3] -0.49% | viability [4] 98.8% | viability [5] 98% | inhibition [6] 0.705% | RAM network inhibition [7] 9.71%

C1CCC2(CC1)C1=C(CCCC1)Nc1nnnn12
inactive: growth inhibition [1] -4.35% | growth inhibition [2] 1.16% | viability increase [3] -1.07% | viability [4] 93.5% | viability [5] 87.8% | inhibition [6] 2.16% | RAM network inhibition [7] 5.77%

COc1ccc(N(CC(=O)Nc2ccc3c(c2)OCO3)S(=O)(=O)c2ccccc2)c(OC)c1
inactive: growth inhibition [1] -7.79% | growth inhibition [2] -13.1% | viability increase [3] -2.07% | viability [4] 71.8% | viability [5] 75.6% | inhibition [6] 2.93% | RAM network inhibition [7] 9.79%

COC(=O)C1C2C=CC3(CN(c4cccc(Cl)c4)C(=O)C13)O2 (configuration not stated)
inactive: growth inhibition [1] -11.2% | growth inhibition [2] -8.25% | viability increase [3] -1.38% | viability [4] 107% | viability [5] 99.5% | inhibition [6] 1.06% | RAM network inhibition [7] 5.74%

CCOc1ccc(N(CC(=O)NCc2cccs2)S(=O)(=O)c2c(C)noc2C)cc1
inactive: growth inhibition [1] -17.4% | growth inhibition [2] -7.87% | viability increase [3] -2.25% | viability [4] 95.1% | viability [5] 94.7% | inhibition [6] 1.49% | RAM network inhibition [7] 6.62%

CCOC(=O)c1c(C)oc2ccc(OC(=O)N3CCOCC3)cc12
inactive: growth inhibition [1] -16.1% | growth inhibition [2] 0.815% | viability increase [3] -1.36% | viability [4] 93.8% | viability [5] 89.6% | inhibition [6] 0.115% | RAM network inhibition [7] 0.98%

CCCn1c(CN2CCN(C(=O)c3ccco3)CC2)nc2c1c(=O)n(C)c(=O)n2C
inactive: growth inhibition [1] -14.1% | growth inhibition [2] -25.5% | viability increase [3] -1.84% | viability [4] 97% | viability [5] 93.8% | inhibition [6] 0.34% | RAM network inhibition [7] 2.82%

Cc1ccc(OC(=O)CCC(=O)N2CCc3ccccc32)cc1
inactive: growth inhibition [1] -5.4% | growth inhibition [2] -2.35% | viability increase [3] -3.7% | viability [4] 89.6% | viability [5] 97.9% | inhibition [6] 2.2% | RAM network inhibition [7] 0.82%

CC(CCc1ccco1)NC(=O)c1cc2c(-c3ccccc3F)nn(C)c2s1 (configuration not stated)
inactive: growth inhibition [1] -0.025% | growth inhibition [2] 5.7% | viability increase [3] 1.04% | viability [4] 83.3% | viability [5] 78.7% | inhibition [6] 1.15% | RAM network inhibition [7] -0.15%

CN(C(=O)c1ccc2c(c1)OCO2)C1(C(=O)NC2CCCCC2)CCCCC1
inactive: growth inhibition [1] -8.36% | growth inhibition [2] 0.39% | viability increase [3] -1.06% | viability [4] 90.6% | viability [5] 83.6% | inhibition [6] 1.91% | RAM network inhibition [7] 0.21%

Cc1c(C(=O)O)oc2ccc(S(=O)(=O)N3CCCCC3C(=O)O)cc12 (configuration not stated)
inactive: growth inhibition [1] 4.47% | growth inhibition [2] -3.15% | viability increase [3] -0.18% | viability [4] 97.1% | viability [5] 101% | inhibition [6] 1.12% | RAM network inhibition [7] 5.52%

CC12CCC(C(=O)Nc3ccc4c(c3)OCCO4)(OC1=O)C2(C)C (configuration not stated)
inactive: growth inhibition [1] -20.5% | growth inhibition [2] -5.64% | viability increase [3] -0.01% | viability [4] 93.7% | viability [5] 97.8% | inhibition [6] 1.28% | RAM network inhibition [7] -0.36%

Cn1cc(S(=O)(=O)Nc2ccc(F)cc2F)c(=O)n(C)c1=O
inactive: growth inhibition [1] -11.6% | growth inhibition [2] 0.815% | viability increase [3] 0.9% | viability [4] 98.8% | viability [5] 95% | inhibition [6] 1.39% | RAM network inhibition [7] 1.28%

Cc1noc(C)c1S(=O)(=O)N1CCN(C(c2ccccc2)c2ccc(Cl)cc2)CC1 (configuration not stated)
inactive: growth inhibition [1] -1.19% | growth inhibition [2] -0.625% | viability increase [3] 0.02% | viability [4] 66.3% | viability [5] 67.5% | inhibition [6] 1.61% | RAM network inhibition [7] 7.2%

Brc1cccc(-c2nnc(SCc3ccon3)n2-c2ccccc2)c1
inactive: growth inhibition [1] -5.09% | growth inhibition [2] 3.47% | viability increase [3] -5.94% | viability [4] 92.3% | viability [5] 78.7% | inhibition [6] 1.46% | RAM network inhibition [7] 0.07%

CCOc1ccc(S(=O)(=O)Nc2ccccc2C(=O)NCC2CCCO2)cc1 (configuration not stated)
inactive: growth inhibition [1] -13% | growth inhibition [2] -16.7% | viability increase [3] -0.84% | viability [4] 94.1% | viability [5] 95.5% | inhibition [6] 1.91% | RAM network inhibition [7] 5.77%

CCCn1cc(SCC(=O)Nc2nnc(C)s2)c2ccccc21
inactive: growth inhibition [1] 3.3% | growth inhibition [2] 0.865% | viability increase [3] -2.55% | viability [4] 91% | viability [5] 96.2% | inhibition [6] 1.1% | RAM network inhibition [7] 3.75%

CC(C)CCSc1nnc(Cn2c(=O)sc3ccccc32)n1C
inactive: growth inhibition [1] -10.3% | growth inhibition [2] 2.02% | viability increase [3] 0.27% | viability [4] 79.8% | viability [5] 83.5% | inhibition [6] 1.08% | RAM network inhibition [7] 4.4%

CCCNS(=O)(=O)c1cccc2cccnc12
inactive: growth inhibition [1] -6.87% | growth inhibition [2] 6.17% | viability increase [3] -1.58% | viability [4] 101% | viability [5] 96.5% | inhibition [6] 1.89% | RAM network inhibition [7] 0.72%

COc1ccc(C(=O)CCC(=O)O)cc1
inactive: growth inhibition [1] -6.25% | growth inhibition [2] 0.095% | viability increase [3] -0.14% | viability [4] 98.1% | viability [5] 96.7% | inhibition [6] 2.16% | RAM network inhibition [7] -2.03%

COCCCNC(=O)c1oc2ccc(S(=O)(=O)N(C)C3CCCCC3)cc2c1C
inactive: growth inhibition [1] 1.36% | growth inhibition [2] 5.4% | viability increase [3] 0.15% | viability [4] 90.1% | viability [5] 94.2% | inhibition [6] -0.46% | RAM network inhibition [7] 1.23%

CCOc1ccccc1NC(=O)CSc1nnc(-c2ccccn2)n1Cc1ccco1
inactive: growth inhibition [1] -4.62% | growth inhibition [2] 11.5% | viability increase [3] -1.92% | viability [4] 96.9% | viability [5] 98.5% | inhibition [6] 0.955% | RAM network inhibition [7] 3.98%

O=C(CCCOc1ccc(Cl)cc1)N1CCCCC1
inactive: growth inhibition [1] -13.2% | growth inhibition [2] -11.9% | viability increase [3] 3.35% | viability [4] 96.1% | viability [5] 96.8% | inhibition [6] 0.44% | RAM network inhibition [7] -0.78%

CC(C)CCNC(=O)Cn1c(=O)oc2cc(S(=O)(=O)N3CCc4ccccc43)ccc21
inactive: growth inhibition [1] -6.32% | growth inhibition [2] -5.12% | viability increase [3] -5.87% | viability [4] 71.8% | viability [5] 62.5% | inhibition [6] 1.15% | RAM network inhibition [7] 1.07%
